Test results taken from ChEMBL document CHEMBL3272204, “Products from furans. 1. Sunthesis and anticoccidial and antimicrobial activity of 5-amino-5,6-dihydro-6-methoxy-2-methyl-2-(4'-biphenylyl)-2H-pyran-3(4H)-ones and related compounds” (1976).
Converted amounts (≈) assume the structure as drawn. The source made the active and inactive calls. The rule behind the calls is not given here.

Tests used:
Eimeria tenella [1] = assay: Anticoccidal activity against Eimeria tenella assessed as improved weight gain in chicken at 0.002%, po; format: functional, organism-based
Staphylococcus [2] = assay: Antibacterial activity against penicillin-sensitive Staphylococcus pyogenes assessed as growth inhibition after 24 hrs; format: functional
In short: (§1)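 Halving (twofold) serial dilutions of compound in nutrient broth, in vitro. Incubated 24 hr at 37°. Value reported is the lowest concentration that inhibited growth.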

Staphylococcus [3] = assay: Antibacterial activity against penicillin-resistant Staphylococcus pyogenes assessed as growth inhibition after 24 hrs; format: functional; in short: as §1
Enterococcus faecalis = assay: Antibacterial activity against Streptococcus faecalis assessed as growth inhibition after 24 hrs; format: functional
In short: (§2)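 Twofold serial dilutions in nutrient broth. The minimum concentration inhibiting visible growth was read after 24 hr incubation at 37°.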

[4] = (§3) Antibacterial activity against Salmonella pullorum assessed as growth inhibition after 24 hrs; format: functional, Salmonella enterica subsp. enterica serovar Pullorum; details: Salmonella enterica, 24 h; read-out: MIC; in short: as §2
Pseudomonas aeruginosa = assay: Antibacterial activity against Pseudomonas aeruginosa assessed as growth inhibition after 24 hrs; format: functional; in short: as §2
Escherichia coli = assay: Antibacterial activity against Escherichia coli 198 assessed as growth inhibition after 24 hrs; format: functional; in short: as §2
Klebsiella aerogenes = assay: Antibacterial activity against Aerobacter aerogenes assessed as growth inhibition after 24 hrs; format: functional; in short: as §2
Proteus vulgaris = assay: Antibacterial activity against Proteus vulgaris assessed as growth inhibition after 24 hrs; format: functional; in short: as §2
Klebsiella pneumoniae = assay: Antibacterial activity against Klebsiella pneumoniae assessed as growth inhibition after 24 hrs; format: functional; in short: as §2
Serratia marcescens = assay: Antibacterial activity against Serratia marcescens assessed as growth inhibition after 24 hrs; format: functional; in short: as §2
Eimeria tenella [5] = assay: Anticoccidal activity against Eimeria tenella assessed as improved weight gain and mortality in chicken relative to noninfected control; format: functional, organism-based
In short: (§4)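 Chickens with experimental coccidiosis received compound orally in the diet at 0.05%, starting 1 day before infection. Efficacy was judged 6 days later from survival and weight gain.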

Eimeria acervulina [6] = assay: Anticoccidal activity against Eimeria acervulina assessed as improved weight gain in chicken; format: functional, organism-based; in short: as §4
Nannizzia gypsea = assay: Antifungal activity against Microsporum gypseum assessed as growth inhibition after 10 days at 28 degC; format: functional
In short: (§5)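 Twofold serial dilutions in Sabouraud broth. The minimum inhibitory concentration was read after 10 days at 28°.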

[7] = Antifungal activity against Trichophyton granulosum assessed as growth inhibition after 10 days at 28 degC; format: functional; details: Trichophyton mentagrophytes var. granulosum; in short: as §5
Eimeria tenella [8] = assay: Anticoccidal activity against Eimeria tenella assessed as improved weight gain in chicken at 0.05%, po; format: functional, organism-based; in short: as §4
Eimeria acervulina [9] = assay: Anticoccidal activity against Eimeria acervulina assessed as improved weight gain and mortality in chicken relative to noninfected control; format: functional, organism-based; in short: as §4
[10] = system: Salmonella enterica subsp. enterica serovar Pullorum; assay: as §3; format: functional; in short: as §2
Candida albicans = assay: Antifungal activity against Candida albicans assessed as growth inhibition after 5 days at 37 degC; format: functional
In short: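 Twofold serial dilutions in Sabouraud broth. The minimum inhibitory concentration was read after 5 days at 37°.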

[11] = Staphylococcus, 24 h, read-out: MIC
[12] = Enterococcus faecalis, 24 h, read-out: MIC
[13] = Pseudomonas aeruginosa, 24 h, read-out: MIC
[14] = Escherichia coli, 198, 24 h, read-out: MIC
[15] = Klebsiella aerogenes, 24 h, read-out: MIC
[16] = Proteus vulgaris, 24 h, read-out: MIC
[17] = Klebsiella pneumoniae, 24 h, read-out: MIC
[18] = Serratia marcescens, 24 h, read-out: MIC
[19] = Nannizzia gypsea, 240 h, read-out: MIC

SMILES | MIC (Staphylococcus [2]; [11]) | MIC (Staphylococcus [3]; [11]) | MIC (Enterococcus faecalis; [12]) | MIC [4] | MIC (Pseudomonas aeruginosa; [13]) | MIC (Escherichia coli; [14]) | MIC (Klebsiella aerogenes; [15]) | MIC (Proteus vulgaris; [16]) | MIC (Klebsiella pneumoniae; [17]) | MIC (Serratia marcescens; [18]) | Activity (Eimeria tenella [5]) | Activity (Eimeria acervulina [6]) | MIC (Nannizzia gypsea; [19]) | MIC [7] | Activity (Eimeria acervulina [9]) | MIC (Candida albicans) | further results
CCCCc1cc2c(=O)c(C(=O)OC)c[nH]c2cc1OCc1ccccc1 |  |  |  |  |  |  |  |  |  |  |  |  |  |  |  |  | Activity (Eimeria tenella [1]): Active
CNC1CC(=O)C(C)(c2ccc(-c3ccccc3)cc2)OC1OC (configuration not stated) | 0.8 µg/mL (≈ 2.46 µM) | 0.8 µg/mL (≈ 2.46 µM) | 0.8 µg/mL (≈ 2.46 µM) | 0.8 µg/mL (≈ 2.46 µM) | 0.8 µg/mL (≈ 2.46 µM) | 0.8 µg/mL (≈ 2.46 µM) | 0.8 µg/mL (≈ 2.46 µM) | 0.8 µg/mL (≈ 2.46 µM) | 0.8 µg/mL (≈ 2.46 µM) | 0.8 µg/mL (≈ 2.46 µM) | Active | inactive |  |  |  |  | 
COC1OC(C)(c2ccc(-c3ccccc3)cc2)C(=O)CC1N1CCN(C)CC1 (configuration not stated) | 6.2 µg/mL (≈ 15.7 µM) | 6.2 µg/mL (≈ 15.7 µM) | 6.2 µg/mL (≈ 15.7 µM) | 6.2 µg/mL (≈ 15.7 µM) | 6.2 µg/mL (≈ 15.7 µM) | 6.2 µg/mL (≈ 15.7 µM) | 6.2 µg/mL (≈ 15.7 µM) | 6.2 µg/mL (≈ 15.7 µM) | 6.2 µg/mL (≈ 15.7 µM) | 6.2 µg/mL (≈ 15.7 µM) |  |  | 3.2 µg/mL (≈ 8.11 µM) | 1.6 µg/mL (≈ 4.06 µM) | Active |  | Activity (Eimeria tenella [8]): inactive
COC1OC(C)(c2ccc(-c3ccccc3)cc2)C(O)CC1N1CCN(C)CC1 (configuration not stated) |  |  |  |  |  |  |  |  |  |  | Active | inactive |  | inactive |  | inactive | MIC (Staphylococcus [2]): inactive; MIC (Staphylococcus [3]): inactive; MIC (Enterococcus faecalis): inactive; MIC [10]: inactive; MIC (Pseudomonas aeruginosa): inactive; MIC (Escherichia coli): inactive; MIC (Klebsiella aerogenes): inactive; MIC (Proteus vulgaris): inactive; MIC (Klebsiella pneumoniae): inactive; MIC (Serratia marcescens): inactive; MIC (Nannizzia gypsea): inactive
COC1OC(C)(c2ccc(-c3ccccc3)cc2)C(=O)CC1N1CCOCC1 (configuration not stated) | 3.2 µg/mL (≈ 8.39 µM) | 3.2 µg/mL (≈ 8.39 µM) | 3.2 µg/mL (≈ 8.39 µM) | 3.2 µg/mL (≈ 8.39 µM) | 3.2 µg/mL (≈ 8.39 µM) | 3.2 µg/mL (≈ 8.39 µM) | 3.2 µg/mL (≈ 8.39 µM) | 3.2 µg/mL (≈ 8.39 µM) | 3.2 µg/mL (≈ 8.39 µM) | 3.2 µg/mL (≈ 8.39 µM) | Active | inactive | 3.2 µg/mL (≈ 8.39 µM) | 16 µg/mL (≈ 41.9 µM) |  | inactive | 
COC1OC(C)(c2ccc(-c3ccccc3)cc2)C(=O)CC1N(C)C (stereo in doubt; 2a) |  |  |  |  |  |  |  |  |  |  | Active |  |  | 8 µg/mL (≈ 23.6 µM) | Active |  | 
COC1OC(C)(c2ccc(-c3ccccc3)cc2)C(O)CC1N(C)C (stereo in doubt; 3a) |  |  |  |  |  |  |  |  |  |  | Active |  |  | inactive | Active | inactive | MIC (Staphylococcus [2]): inactive; MIC (Staphylococcus [3]): inactive; MIC (Enterococcus faecalis): inactive; MIC [10]: inactive; MIC (Pseudomonas aeruginosa): inactive; MIC (Escherichia coli): inactive; MIC (Klebsiella aerogenes): inactive; MIC (Proteus vulgaris): inactive; MIC (Klebsiella pneumoniae): inactive; MIC (Serratia marcescens): inactive; MIC (Nannizzia gypsea): inactive
COC1C=CC(=O)C(C)(c2ccc(-c3ccccc3)cc2)O1 (single isomer, unassigned; isomer 1) |  |  |  |  |  |  |  |  |  |  |  |  |  | 8 µg/mL (≈ 27.2 µM) |  |  | Activity (Eimeria tenella [8]): inactive
CN(C)C(=O)OC1C=CC(=O)C(C)(c2ccc(-c3ccccc3)cc2)O1 (configuration not stated) | 6.2 µg/mL (≈ 17.6 µM) | 6.2 µg/mL (≈ 17.6 µM) | 6.2 µg/mL (≈ 17.6 µM) | 6.2 µg/mL (≈ 17.6 µM) | 6.2 µg/mL (≈ 17.6 µM) | 6.2 µg/mL (≈ 17.6 µM) | 6.2 µg/mL (≈ 17.6 µM) | 6.2 µg/mL (≈ 17.6 µM) | 6.2 µg/mL (≈ 17.6 µM) | 6.2 µg/mL (≈ 17.6 µM) | Active |  | 8 µg/mL (≈ 22.8 µM) | 6.2 µg/mL (≈ 17.6 µM) | Active |  | MIC (Candida albicans; Candida albicans, 120 h, read-out: MIC): 50 µg/mL (≈ 142 µM)
